The source of these data is ChEMBL document CHEMBL5257094, “Synthesis and analysis of novel catecholic ligands as inhibitors of catechol-O-methyltransferase” (Bioorg Med Chem Lett, 2023).

Each structure is given as a SMILES string. Active and inactive are the calls of the source. The rule behind the calls is not given here. Bounds are passed on as bounds.

The target of one data set is T1, Catechol O-methyltransferase (Homo sapiens) (UniProt P21964).
T1 sequence (whole entry): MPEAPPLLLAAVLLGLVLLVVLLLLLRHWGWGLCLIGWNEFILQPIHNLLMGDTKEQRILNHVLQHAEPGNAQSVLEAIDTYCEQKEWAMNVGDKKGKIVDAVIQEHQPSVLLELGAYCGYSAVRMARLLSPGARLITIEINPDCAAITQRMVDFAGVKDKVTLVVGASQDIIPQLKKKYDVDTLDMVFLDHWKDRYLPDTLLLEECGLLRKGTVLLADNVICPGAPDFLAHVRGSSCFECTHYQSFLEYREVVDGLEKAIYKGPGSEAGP
The data set can be described thus: Inhibition of S-COMT (unknown origin) assessed as scopoletin formation by measuring fluorescence using 6,7-dihydroxycoumarin as substrate at 10 uM and measured for 60 mins by fluorescence based microplate reader assay.
Conditions: not given
The procedure, abridged: (§1)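 Soluble COMT (S-COMT) activity was run at 37 °C and pH 7.4. The substrate was aesculetin (6,7-dihydroxycoumarin) at 6 μM, which methylation converts to fluorescent scopoletin. Fluorescence was read over 60 min. Test catechols were added at 10 μM or 100 μM. Each was assayed at least in triplicate, and the signal was normalized to the no-inhibitor aesculetin fluorescence.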
In the case of `N#CCCc1ccc(O)c(O)c1`, the inhibition entry is “inactive”.

For `N#CCc1ccc(O)c(O)c1`, the inhibition result was “inactive”.

As for `NCCc1cc(O)c(O)cc1O` [OXIDOPAMINE], the inhibition entry was “inactive”.

Take `NCCc1cc(O)c(O)cc1[N+](=O)[O-]`: the inhibition entry was “inactive”.

For `NCCc1cc(O)c(O)cc1Br`, the inhibition entry is “inactive”.

`N#Cc1cc(O)c(O)cc1CCN`: the inhibition result is “inactive”.

Turning to `N#Cc1ccc(O)c(O)c1`, the inhibition result is “inactive”.

Turning to `N#CCCc1cc(O)c(O)cc1[N+](=O)[O-]`, the inhibition result was “inactive”.

With `NCCc1cc(O)c(O)cc1C(=O)O`, the inhibition entry is “inactive”.

Take `Oc1cc2c(cc1O)CNCC2`: the inhibition result is “inactive”.

For `N#CCc1cc(O)c(O)cc1[N+](=O)[O-]`, the inhibition entry was “Active”.

System in a further data set: not listed separately
Briefly: Dissociation constant, pKa of compound pH 3.01 to 12.36 at 0.2 mM by spectroscopic analysis. The class given is physicochemical.
Conditions: not given
The procedure, abridged:
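Five-buffer series in which CHES replaced Borax over pH 8.2–10.8, with KCl buffers added to widen the range. Compound dissolved in each buffer across pH 3.01–12.36 to a final 0.2 mM. Absorbance was read, normalized, and fitted to give the first and, where determinable, second catechol hydroxyl pKa.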
Consider `NCCc1ccc(O)c(O)c1` [DOPAMINE], for which the pKa at 200 µM came out at 8.66.

Molecule `N#CCc1ccc(O)c(O)c1` came in with a pKa at 200 µM of 9.6.

`NCCc1cc(O)c(O)cc1[N+](=O)[O-]` displayed a pKa at 200 µM of 6.33.

Consider `N#Cc1ccc(O)c(O)c1`, for which the pKa at 200 µM amounted to 7.45.

`N#CCc1cc(O)c(O)cc1[N+](=O)[O-]` yielded a pKa at 200 µM of 6.23.

Another data set addresses T1, Catechol O-methyltransferase (Homo sapiens). The data set can be described thus: Inhibition of S-COMT (unknown origin) assessed as scopoletin formation by measuring fluorescence using 6,7-dihydroxycoumarin as substrate at 100 uM and measured for 60 mins by fluorescence based microplate reader assay.
Conditions: not given
The procedure, abridged: as §1
Consider `N#CCCc1ccc(O)c(O)c1`, for which the inhibition entry was “Active”.

With `N#CCc1ccc(O)c(O)c1`, the inhibition result was “Active”.

`NCCc1cc(O)c(O)cc1O` [OXIDOPAMINE]: the inhibition result is “Active”.

As to `NCCc1cc(O)c(O)cc1[N+](=O)[O-]`, the inhibition amounted to 50%.

As to `NCCc1cc(O)c(O)cc1Br`, the inhibition result is “inactive”.

For `N#Cc1cc(O)c(O)cc1CCN`, the inhibition was determined as 30%.

As to `N#Cc1ccc(O)c(O)c1`, the inhibition entry is “Active”.

For `N#CCCc1cc(O)c(O)cc1[N+](=O)[O-]`, the inhibition result was “Active”.

Turning to `NCCc1cc(O)c(O)cc1C(=O)O`, the inhibition result is “inactive”.

For the molecule `Oc1cc2c(cc1O)CNCC2`, the inhibition result is “inactive”.

In the case of `N#CCc1cc(O)c(O)cc1[N+](=O)[O-]`, the inhibition entry was “Active”.

System in a further data set: not listed separately
Briefly: Stability of compound in phosphate buffer at 7.4 assessed as drug degradation incubated for 1 hr by HPLC analysis. The class given is physicochemical. Conditions: buffer, pH 7.4, 1 h. Put shortly:
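Compounds were incubated at assay conditions, 37 °C in phosphate buffer at pH 7.4, for 1 hour. Degradation was then assessed by HPLC analysis.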
For the molecule `NCCc1ccc(O)c(O)c1` [DOPAMINE], the Stability entry is “Stable”.

`N#CCCc1ccc(O)c(O)c1`: the Stability entry is “Unstable”.

On to `N#CCc1ccc(O)c(O)c1`, for which the Stability entry is “Stable”.

As to `NCCc1cc(O)c(O)cc1[N+](=O)[O-]`, the Stability result is “Stable”.

In the case of `NCCc1cc(O)c(O)cc1Br`, the Stability result was “Stable”.

`N#Cc1cc(O)c(O)cc1CCN`: the Stability entry was “Stable”.

For `N#Cc1ccc(O)c(O)c1`, the Stability entry is “Stable”.

With `N#CCCc1cc(O)c(O)cc1[N+](=O)[O-]`, the Stability result is recorded as “Stable”.

As for `NCCc1cc(O)c(O)cc1C(=O)O`, the Stability result is on record as “Stable”.

Turning to `Oc1cc2c(cc1O)CNCC2`, the Stability result is “Unstable”.

The same data set, now with this note: phosphate buffer, pH 7.4, read-out: Drug degradation.
`NCCc1cc(O)c(O)cc1O` [OXIDOPAMINE]: the degraded at 1 h was above 40%.

On to `N#CCc1cc(O)c(O)cc1[N+](=O)[O-]`, for which the degraded at 1 h was below 5%.
